# Compound activity (PubChem BioAssay)
# NadD inh – inhibitors of S. aureus NadD, primary screen, biochemical, colorimetric, uHTS; Nicotinate-nucleotide adenylyltransferase NadD (Staphylococcus aureus N315); 0.78% of 360,000 active; purified NadD enzyme, colorimetric absorbance read-out; inhibition, % at 20 µM; in the data active means inhibition above about 26%
# Scp1 inh – Scp-1 phosphatase inhibitors, primary screen, biochemical, colorimetric, uHTS | inhibition, % at 20 µM | Carboxy-terminal domain RNA polymerase II polypeptide A small phosphatase 1 (Homo … | AID 493091, 2011 | 0.88% of 340,000 active | Recombinant Scp1, phosphopeptide, malachite green phosphate absorbance;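 active means inhibition above about 50% at 20 µM, limit read from the data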;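 further: plate controls were DMSO wells with enzyme for no effect and wells lacking enzyme for full effect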
#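 Test system: SCP-1 phosphatase catalytic domain, residues 76-261; measured by: colorimetric phosphate reagent with accelerator and stabiliser, absorbance at 630 nm; timing: enzyme reaction 45 min at room temperature, colour 5 min, stabilisation 30 min; also added: Phosphorylated 17-residue peptide substrate; compound dosing: one concentration, 20 µM, with 1.0% DMSO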
# rCAG binder – binders of r(CAG) RNA repeats, primary screen, biochemical, fluorescence; r(CAG) RNA repeat, TO-PRO-1 dye displacement fluorescence; inhibition, % at 3 µM; 1.3% of 370,000 active; AID 651821, 2012;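 active means inhibition above the plate cutoff, the mean of all test compounds on that plate plus 3 SD, cut at about 35% in these data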;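 further: 0% = DMSO alone and 100% = 100 µM mitoxantrone as full dye displacement; higher means more dye released from RNA so lower well fluorescence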
# STEP block – STEP phosphatase inhibitors, primary screen, biochemical, fluorescence intensity, uHTS | inhibition, % at 20 µM | recombinant STEP, OMFP fluorogenic substrate | 0.25% of 360,000 active | Tyrosine-protein phosphatase non-receptor type 5 (Homo sapiens), P54829;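 active means inhibition at 20 µM, scaled per plate between control wells, above about 37%, limit read from the data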;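 further: 0% = DMSO with enzyme and substrate and 100% = substrate only without enzyme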
# Target sequence (P54829 whole entry, looked up): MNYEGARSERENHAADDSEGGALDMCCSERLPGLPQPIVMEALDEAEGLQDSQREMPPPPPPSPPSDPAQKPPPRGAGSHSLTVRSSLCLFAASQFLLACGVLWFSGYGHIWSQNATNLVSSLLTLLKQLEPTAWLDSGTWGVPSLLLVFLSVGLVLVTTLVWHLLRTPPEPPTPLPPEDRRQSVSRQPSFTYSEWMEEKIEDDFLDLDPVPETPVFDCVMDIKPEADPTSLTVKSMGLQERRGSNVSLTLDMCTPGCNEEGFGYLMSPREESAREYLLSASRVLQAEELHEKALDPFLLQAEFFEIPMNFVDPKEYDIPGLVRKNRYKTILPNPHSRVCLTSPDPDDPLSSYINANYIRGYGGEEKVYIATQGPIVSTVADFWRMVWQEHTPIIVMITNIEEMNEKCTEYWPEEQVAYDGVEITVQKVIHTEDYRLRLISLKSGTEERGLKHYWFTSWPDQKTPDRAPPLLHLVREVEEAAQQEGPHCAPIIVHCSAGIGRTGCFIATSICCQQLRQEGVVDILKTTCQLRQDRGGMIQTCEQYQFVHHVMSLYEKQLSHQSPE
#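 material = STEP tyrosine phosphatase | reagent = fluorogenic phosphatase substrate OMFP at 25 µM final | doses = single compound dose of 20 µM, 1% DMSO final | schedule = 20 min reaction, room temperature, in the dark | measured by = fluorescence, 480/540 nm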
# LMPTP block – LMPTP phosphatase inhibitors, primary screen, biochemical, fluorescence intensity, uHTS; AID 651560, 2012; recombinant LMPTP-A, OMFP fluorogenic substrate; inhibition, % at 20 µM; Low molecular weight phosphotyrosine protein phosphatase (Homo sapiens), P24666; 0.22% of 360,000 active;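 active means compounds that cut the enzyme signal by at least half of the control window in the single-dose screen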;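 further: plate controls were DMSO wells with enzyme plus substrate for no effect and substrate without enzyme for full effect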
#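 Material: LMPTP-A; amount: 0.625 nM enzyme; doses: single 20 µM dose; times: reaction 50 min, room temperature, dark; technique: fluorescence intensity of OMFP turnover product; benchmarks: no-enzyme and uninhibited controls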
# Scp-1 conf – Scp-1 phosphatase inhibitors, retest, confirmation, biochemical, colorimetric, single concentration | inhibition, % at 20 µM | recombinant SCP-1 catalytic domain, phosphate release, malachite green absorbance | 61% of 2,500 active | shares compounds with Scp1 inh | AID 540281, 2011;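 further: plate controls were DMSO with enzyme for no effect and buffer wells lacking enzyme for full effect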
# Scp-1 MG ctr – colorimetric readout interference by compounds, confirmation, artefact control for Scp-1 inhibitor project, biochemical, single concentration | shares compounds with Scp1 inh | Colorimetric interference counterscreen, malachite green absorbance 630 nm | apparent inhibition (interference), % at 20 µM | 2,500 tested, under 10 active;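 further: compounds added after enzyme reaction finished so only phosphate colour detection is probed; plate controls were DMSO wells with completed Scp-1 reaction for no effect and substrate wells lacking enzyme for full effect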
# Scp-1 Tm shift – Scp-1 binding by thermal shift, confirmation, orthogonal assay for Scp-1 inhibitor project, biophysical, differential scanning fluorimetry. shares compounds with Scp1 inh. Recombinant SCP1, Sypro Orange thermal shift Tm. thermal shift relative to vanadate control, % at 40 µM. 25% of 1,500 active;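 active means substances whose mean melting-temperature shift, as a percentage of the reference inhibitor's shift, reaches about 5.3%, limit read from the data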;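 further: 0% = Tm of DMSO wells and 100% = Tm with sodium orthovanadate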
# Starred values were filed as active, the others as inactive; / = not tested or not shown. Shown are actives, neighbours in structure and some others; about 2.6% of the full set was active somewhere.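 How the source made its calls, unless noted: active means inhibition of at least 30% at 20 µM; inactive means the rest.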
SMILES,NadD inh,Scp1 inh,rCAG binder,STEP block,LMPTP block,Scp-1 conf,Scp-1 MG ctr,Scp-1 Tm shift
COC(=O)[C@]12C[C@H](CC(=O)NCc3ccc(OC)c(OC)c3)C(=O)N(Cc3ccco3)C1=C[C@H](C(C)(C)C)O[C@@H]2C,/,/,0,/,/,/,/,/
COc1cccc(NC(=O)CSCc2cc(=O)n3nc(C4CC4)sc3n2)c1,-4,-4,2,-2,-2,-17,-15,/
C=CCn1c(Cc2cccs2)nnc1SCC(=O)Nc1ccc(OCc2ccccc2)cc1,/,/,3,/,/,/,/,/
Cc1ccc(NC(=O)c2cccc(C(=O)Nc3ccc(C)cc3C(=O)O)c2)c(C(=O)O)c1,9,57*,24,6,-2,54*,-11,1
Cc1ccc(NC(=O)COc2ccc(/C=N/NC(=O)CSCc3ccccc3)cc2)cc1,-1,85*,2,-1,0,70*,-14,-5
COCCCNC(=O)C[C@H]1C[C@@]2(C(=O)OC)C(=C[C@H](COCc3ccccc3)O[C@@H]2C)N(Cc2ccco2)C1=O,/,/,3,/,/,/,/,/
COc1ccc([C@H]2CC(=O)C=C(c3ccnc4ccc(Cl)cc34)C2)cc1,0,59*,2,-1,2,-4,-5,/
COC(=O)[C@]12C[C@H](CC(=O)NCc3ccccc3)C(=O)N(Cc3cccc4ccccc34)C1=C[C@H](C(C)C)O[C@@H]2C1CC1,/,/,7,/,/,/,/,/
CC1(C)CC(=O)C(C2C3=C(CC(C)(C)CC3=O)Oc3ccccc32)=C(O)C1 (stereo not drawn),6,-9,5,1,0,/,/,/
CCc1ccc(Nc2nnc(SCC(=O)NC(=O)CN3CCCC3=O)s2)cc1,-1,65*,2,35,14,48*,-10,-6
Cc1cc(C(=O)N/N=C/C=C/c2ccc(Br)cc2)n[nH]1,7,52*,2,29,34,65*,-4,-8
N/C(=N\OC(=O)c1ccc(Br)cc1)c1cccc([N+](=O)[O-])c1,-2,65*,-3,2,0,62*,-19,1
Cc1noc(NS(=O)(=O)c2ccc(NC(=O)CSc3nc4c(cc3C#N)CCC4)cc2)c1C,4,-9,26,1,-3,/,/,/
Cc1ccc(SCC(=O)Nc2ccc(-c3nnc(-c4ccco4)o3)cc2)cc1,-4,70*,6,13,30,77*,-7,-21
CC1CCC(C(C)C)C(OCC[N+](C)(C)C)C1 (stereo not drawn),11,58*,-2,-2,-3,-10,-10,/
Cc1cc(C)c(C#N)c(Cl)n1,-3,66*,2,-1,-1,-25,-21,/
O=C(Cc1ccccc1F)N1CCC(n2nnc3ncccc32)CC1,/,/,3,/,/,/,/,/
CN[C@H]1C[C@@H](c2ccccc2Br)N(C(C)=O)C[C@H]1CO,/,/,1,/,/,/,/,/
O=C(/C=C/c1ccco1)N1CCN(S(=O)(=O)c2cccs2)CC1,0,58*,6,3,7,47*,-4,1
O=C(NC1CCSC1=O)c1cccc(C(=O)NC2CCSC2=O)c1 (stereo not drawn),11,95*,7,0,8,65*,-18,3
CSc1nnc(-c2ccc(NC(=O)CCc3ccccc3)cc2)n1C,14,102*,-1,-4,-2,-5,-16,/
O=C(COc1cccc([N+](=O)[O-])c1)N/N=C/c1ccco1,-1,63*,0,14,18,45*,-11,-13
CCCc1n(CC(O)COCC2CC=CCC2)c2ccccc2[n+]1C (stereo not drawn),11,67*,2,-1,-1,10,-6,/
COc1ccc(NC(=O)/C(C#N)=C/c2ccc3c(c2)n(C)c(=O)n3C)cc1,5,2,3,0,-2,/,/,/
CCOC(=O)C(C(=O)Nc1ccccn1)C1CCCCC1 (stereo not drawn),2,50*,-4,4,0,77*,-10,-4
SMILES,NadD inh,Scp1 inh,rCAG binder,STEP block,LMPTP block,Scp-1 conf,Scp-1 MG ctr,Scp-1 Tm shift
O=C(CCCCCNC(=O)c1ccccc1)N/N=C/c1ccco1,-1,52*,1,0,0,32*,-11,-11
Cc1ccc(S(=O)(=O)N2CCCCC2)cc1C(=O)Nc1cccnc1,-8,53*,1,2,-1,51*,-13,-13
COC(=O)[C@]12C[C@H](CC(=O)N3CCC(c4ccccc4)CC3)C(=O)N(Cc3ccco3)C1=C[C@H](C(C)(C)C)O[C@@H]2C,/,/,3,/,/,/,/,/
Cc1nn(-c2ccccc2)c2sc(C(=O)N3CCC4(CC3)OCCO4)cc12,/,/,0,/,/,/,/,/
COCCCN1C(=O)[C@H](CC(=O)N2CCC(c3ccccc3)CC2)[C@]2(C(=O)OC)CCCCC=C12,/,/,2,/,/,/,/,/
CN(Cc1ccccc1)C(=O)OCc1cn(Cc2c(F)cccc2F)nn1,/,/,1,/,/,/,/,/
COC(=O)[C@]12C[C@H](CC(=O)NCCCCc3ccccc3)C(=O)N(Cc3cccc4ccccc34)C1=C[C@H](C(C)C)O[C@@H]2C1CC1,/,/,8,/,/,/,/,/
O=S(=O)(/N=C(/NS(=O)(=O)c1ccccc1)c1ccccc1)c1ccccc1,-5,-7,10,2,0,/,/,/
CC(=O)c1cc(-c2ccc(-c3cc(C(=O)O)c4ccccc4n3)cc2)c(=O)n2c1CCC2,/,/,19,/,/,/,/,/
O=C1Nc2ccccc2/C1=C\C(=O)c1ccccc1,-5,-7,8,-2,1,/,/,/
C=CCNC(=O)NCC1CCN(Cc2ccc(OC)cc2)CC1,/,/,1,/,/,/,/,/
O=C(NCCNCc1ccccc1)c1ccco1,14,70*,27,10,22,49*,-18,9.6*
COc1ccc2c(c1)C(=NNC(=O)c1ccccn1)c1cc(OC)ccc1-2,-7,81*,3,31,29,62*,-13,0
C/C(=N\NC(=O)c1cc(Cl)ccc1O)c1ccc(Br)s1,4,93*,4,16,22,80*,-13,0
